The text below walks through data of ChEMBL document CHEMBL1127414 (J Med Chem, 1994).

In brackets after ≈: the same amount, converted by molar mass. A value given as a limit tells only on which side of the number the result lay.

The subject of assay [1] is HepG2. Briefly: Concentration required to inhibit cholesterol synthesis in Hep G2 cells. It counts as functional, cell-based. The note with it: Homo sapiens. A digest of the protocol:
(§1)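 Hep G2 cells held 2 days in lipoprotein-depleted FBS to stimulate sterol synthesis, then given inhibitor in serum-free medium for 2 h. 15 μCi [5-3H]mevalonate (0.2 mCi/mmol) added for 1 h. Cells washed and saponified, and radioactivity counted by scintillation.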

For assay [2], the target named is T1, Squalene synthase (Rattus norvegicus, UniProt Q02769).
T1 sequence (Q02769 whole entry): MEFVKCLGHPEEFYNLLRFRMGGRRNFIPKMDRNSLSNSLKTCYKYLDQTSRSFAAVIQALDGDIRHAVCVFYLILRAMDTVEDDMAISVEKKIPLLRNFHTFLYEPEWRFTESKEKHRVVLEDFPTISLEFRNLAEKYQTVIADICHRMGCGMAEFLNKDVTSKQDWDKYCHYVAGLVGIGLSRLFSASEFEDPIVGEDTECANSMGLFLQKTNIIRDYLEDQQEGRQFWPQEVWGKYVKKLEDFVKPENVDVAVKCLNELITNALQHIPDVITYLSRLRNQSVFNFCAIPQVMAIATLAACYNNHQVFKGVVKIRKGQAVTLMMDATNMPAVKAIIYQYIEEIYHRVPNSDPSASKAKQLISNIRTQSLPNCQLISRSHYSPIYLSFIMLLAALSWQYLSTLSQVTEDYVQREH
Briefly: Tested for inhibition against squalene synthase enzyme in rat liver.

Assay [3] has as its target T2, Squalene synthase (Rattus norvegicus) (UniProt Q02769).
T2 sequence (whole entry): T1 sequence (Q02769 whole entry)
Briefly: Concentration required to inhibit rat liver squalene synthase enzyme relative to control (L-694,599). Put shortly: (§2)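 Enzyme from rat liver. […] Inhibitors added in DMSO (0.3% final) as 3-fold serial dilutions, usually up to 30 ng/mL (about 40 nM). IC50 read from % inhibition vs log concentration.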

Assay [4] deals with HepG2. Description: Concentration of compound required to inhibit cholesterol synthesis in Hep G2 cells relative to control (IC50 of L-694,599). It counts as functional, Homo sapiens. Put shortly: as §1
For assay [5], the system named is Mus musculus. Description: Tested for its ability to inhibit the incorporation of [5-3H]-mevalonolactone into cholesterol by in vivo mouse assay by peroral administration at a dose of 12 mg/kg. The assay is classed as functional. The note with it: route oral. A digest of the protocol:
(§3)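 Female Swiss Webster mice (~25 g), six per group, dosed po by gavage with inhibitor suspended in 5% emulphor. 30 min later, 0.5 μCi/mouse [5-3H]mevalonolactone in saline given sc. Livers removed 30 min after that and saponified in KOH/EtOH overnight at 55 °C, then petroleum-ether extracted. Nonsaponifiable dpm counted. Compounds first tested at a single dose (typically 12 or 24 mg/kg).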

Assay [6] concerns the target T3, Squalene synthase (Mus musculus) (UniProt P53798).
T3 sequence (whole entry): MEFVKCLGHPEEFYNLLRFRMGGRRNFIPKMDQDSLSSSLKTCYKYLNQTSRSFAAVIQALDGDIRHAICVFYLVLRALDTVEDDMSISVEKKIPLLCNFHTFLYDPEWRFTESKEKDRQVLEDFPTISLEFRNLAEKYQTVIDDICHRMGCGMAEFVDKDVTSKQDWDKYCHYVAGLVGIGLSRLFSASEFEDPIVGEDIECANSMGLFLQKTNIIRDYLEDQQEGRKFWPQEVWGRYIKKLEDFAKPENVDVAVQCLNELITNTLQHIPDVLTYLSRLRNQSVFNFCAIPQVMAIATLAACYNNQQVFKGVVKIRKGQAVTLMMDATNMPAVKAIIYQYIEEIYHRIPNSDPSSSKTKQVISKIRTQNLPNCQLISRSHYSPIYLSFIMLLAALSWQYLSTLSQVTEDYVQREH
Briefly: Tested for the effective dose required for the incorporation of [5-3H]-mevalonolactone into cholesterol by in vivo mouse assay by peroral administration. The assay is classed as functional, organism-based. Put shortly:
as §3

The target of assay [7] is T1, Squalene synthase. Description: Concentration required for inhibition of rat liver squalene synthase enzyme at 161 nM; Not active.
The target in assay [8] is T1, Squalene synthase. Briefly: Concentration required for inhibition of rat liver squalene synthase enzyme at 161 nM; NA = not active.
Assay [9] deals with T2, Squalene synthase (Rattus norvegicus). Description: concentration required to inhibit rat liver squalene synthase enzyme relative to control (L-694,599). Put shortly: as §2
In a further assay the test system is Aspergillus fumigatus. Description: Concentration required to inhibit growth of MF 4839 strain of Aspergillus fumigatus. It counts as functional. Put shortly:
(§4)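 Broth microdilution against a panel of clinically relevant fungal strains. Read-out was the minimum fungicidal concentration in μg/mL.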

A further assay has as its system Candida parapsilosis. Description: Concentration required to inhibit growth of MY 1010 strain of Candida parapsilosis. It counts as functional. The note with it: Lodderomyces parapsilosis. Put shortly: as §4
Assay [10] relates to Candida albicans. Description: Concentration required to inhibit growth of MY 1055 strain of Candida albicans. The assay is classed as functional. A digest of the protocol:
as §4

Assay [11] concerns Candida albicans. Briefly: Concentration required to inhibit growth of MY 1750 strain of Candida albicans. It counts as functional. A digest of the protocol:
as §4

The subject of another assay is Candida tropicalis. Briefly: Concentration required to inhibit growth of MY 1012 strain of Candida tropicalis. The assay is classed as functional. Put shortly:
as §4

Assay [12] relates to Cryptococcus neoformans. Briefly: Concentration required to inhibit growth of MY 1051 strain of Cryptococcus neoformans. The assay is classed as functional. A digest of the protocol: as §4
Assay [13] relates to Cryptococcus neoformans. Description: Concentration required to inhibit growth of MY 2061 strain of Cryptococcus neoformans. The assay is classed as functional. Put shortly: as §4
Assay [14] has as its system Mus musculus. Description: Ability to inhibit the incorporation of [5-3H]-mevalonolactone into cholesterol by in vivo mouse assay by peroral administration at a dose of 24 mg/kg. The assay is classed as functional. The note with it: route oral. Put shortly: as §3
Another assay has as its system Trichophyton benhamiae. Description: Concentration required to inhibit growth of MF 4864 strain of Trichophyton mentagrophytes. The assay is classed as functional, Arthroderma benhamiae. Put shortly: as §4

As for `C=C(CCC12OC(C(=O)O)C(O)(C(=O)O)C(C(=O)O)(O1)[C@H](OC(=O)CCCCCCC)[C@H]2O)[C@@H](OC(C)=O)[C@H](C)Cc1ccccc1` (stereo partly specified), the IC50 in the assay on HepG2 [1] amounted to 9600 nM; on Squalene synthase [2], 0.66 nM. The Relative activity is 0.17 in assay [3] and 0.57 with HepG2 [4].

For `C=C(CCC12OC(C(=O)O)C(O)(C(=O)O)C(C(=O)O)(O1)[C@H](OC(=O)CCC(=O)O)[C@H]2O)[C@@H](OC(C)=O)[C@H](C)Cc1ccccc1` (stereo partly specified), in the assay with Mus musculus [5], the inhibition in vivo at 12 mg/kg was -20%. For the same compound, the ED50 in assay [6] is > 12 mg/kg. For the same compound, on Squalene synthase [7], the 50% inhibitory concentration (IC50) entry was “Not Active”.

In the case of `C=C(CCC12OC(C(=O)O)C(O)(C(=O)O)C(C(=O)O)(O1)[C@H](OCCCCCCCCCCCOc1ccccc1)[C@H]2O)[C@@H](OC(C)=O)[C@H](C)Cc1ccccc1` (stereo partly specified), the IC50 in the assay with HepG2 [1] is 1300 nM; against Squalene synthase [2] it was 0.06 nM. Moreover, the Relative activity was 2 in assay [3] and 6.38 in the assay on HepG2 [4].

Turning to `C=C(CCC12OC(C(=O)O)C(OCCCCCCCCCCCOc3ccccc3)(C(=O)O)C(C(=O)O)(O1)[C@H](OCCCCCCCCCCCOc1ccccc1)[C@H]2O)[C@@H](OC(C)=O)[C@H](C)Cc1ccccc1` (stereo partly specified), the 50% inhibitory concentration (IC50) entry on Squalene synthase [8] is given as “Not Active”.

In the case of `C=C(CCC12OC(C(=O)O)C(O)(C(=O)O)C(C(=O)O)(O1)[C@H](OC(=O)CCCN)[C@H]2O)[C@@H](OC(C)=O)[C@H](C)Cc1ccccc1` (stereo partly specified), in the assay on Mus musculus [5], the inhibition in vivo at 12 mg/kg was found to be 0%. Besides, the ED50 in assay [6] is > 12 mg/kg. Also, the IC50 result at Squalene synthase [7] is “Not Active”.

Regarding `C=C(CCC12OC(C(=O)O)C(O)(C(=O)O)C(C(=O)O)(O1)[C@H](OC(=O)CC(C)(C)C)[C@H]2O)[C@@H](OC(C)=O)[C@H](C)Cc1ccccc1` (stereo partly specified), the inhibition in vivo at 12 mg/kg in the assay with Mus musculus [5] turned out to be 25%. For the same compound, the ED50 in assay [6] is > 12 mg/kg. For the same compound, the half-maximal inhibitory concentration (IC50) against Squalene synthase [2] was 2 nM. The same compound came in with a Relative activity in assay [9] of 0.15.

As for `C=C(CCC12OC(C(=O)O)C(O)(C(=O)O)C(C(=O)O)(O1)[C@H](OC)[C@H]2O)[C@@H](OC(C)=O)[C@H](C)Cc1ccccc1` (stereo partly specified), the inhibition in vivo at 12 mg/kg in the assay on Mus musculus [5] was determined as 73%. For the same compound, in assay [6], the median effective dose (ED50) was < 12 mg/kg. The compound further gave a 50% inhibitory concentration (IC50) against Squalene synthase [2] of 22 nM. In assay [3], this compound gave a Relative activity of 0.004.

Take `C=C(CCC12OC(C(=O)O)C(O)(C(=O)O)C(C(=O)O)(O1)[C@H](OC(=O)OCCCCCCCCCC)[C@H]2O)[C@@H](OC(C)=O)[C@H](C)Cc1ccccc1` (stereo partly specified): the MFC is 2 µg/mL (≈ 2.77 µM) against Aspergillus fumigatus; 2 µg/mL (≈ 2.77 µM) against Candida parapsilosis; 8 µg/mL (≈ 11.1 µM) against Candida albicans [10]; 16 µg/mL (≈ 22.1 µM) against Candida albicans [11]; 2 µg/mL (≈ 2.77 µM) in the assay with Candida tropicalis; 8 µg/mL (≈ 11.1 µM) against Cryptococcus neoformans [12]. In addition, the MFC in the assay with Cryptococcus neoformans [13] was 0.25 µg/mL (≈ 0.346 µM); with Trichophyton benhamiae it was < 0.06 µg/mL. Besides, the midpoint of inhibition with HepG2 [1], the IC50, lay at 2400 nM. Further, the inhibition in vivo at 24 mg/kg in the assay with Mus musculus [14] came out at 28%.

`C=C(CCC12OC(C(=O)O)C(O)(C(=O)O)C(C(=O)O)(O1)[C@H](OC(=O)C(C)(C)C)[C@H]2O)[C@@H](OC(C)=O)[C@H](C)Cc1ccccc1` (stereo partly specified): the inhibition in vivo at 12 mg/kg with Mus musculus [5] is -2%. Further, the ED50 in assay [6] is > 12 mg/kg. For the same compound, the IC50 result against Squalene synthase [7] is on record as “Not Active”.

As a reminder, the IC50 is the concentration needed to halve the response being measured. The low end stands for greater potency, the high end for weaker potency. What is called inhibition in vivo is the relative decrease from the control value, in per cent. The term ED50 denotes the dose that gives a 50% effect, or the effect in half of the subjects. Higher therefore signals a need for a large dose.
